Assay results reported in ChEMBL document CHEMBL3286116, “Synthesis, biological evaluation and structure-activity correlation study of a series of imidazol-based compounds as Candida albicans inhibitors” (Eur J Med Chem, 2014).
≈ marks a conversion by molar mass, not a printed value.

Tests used:
Candida albicans [1] = assay: Antifungal activity against Candida albicans ATCC 90028 after 48 hrs by CLSI broth microdilution method; assay type: functional; details: ATCC 90028, 48 h
Method in brief: (§1)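 Yeast CLSI broth microdilution (M27-A3). Compounds dissolved in DMSO at 100× the top test concentration, then diluted as serial two-fold dilutions in RPMI 1640 to final 0.125–64. Inoculum was 1.0–1.5 × 10^3 cells mL−1, incubated at 35 °C and read for growth at 48 h. MIC is the lowest concentration giving ≥50% growth inhibition versus growth control. Reported as the median of five replicates and as the geometric mean.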

Candida albicans [2] = assay: Antifungal activity against Candida albicans ATCC 20891 after 48 hrs by CLSI broth microdilution method; assay type: functional; details: ATCC 20891, 48 h; method in brief: as §1
Candida albicans [3] = assay: Antifungal activity against Candida albicans PMC 1011 after 48 hrs by CLSI broth microdilution method; assay type: functional; details: PMC 1011, 48 h; method in brief: as §1
Pichia kudriavzevii [4] = assay: Antifungal activity against Candida krusei DSM 6128 after 48 hrs by CLSI broth microdilution method; assay type: functional; details: DSM 6128, 48 h; method in brief: as §1
Pichia kudriavzevii [5] = assay: Antifungal activity against Candida krusei PMC 0613 after 48 hrs by CLSI broth microdilution method; assay type: functional; details: PMC 0613, 48 h; method in brief: as §1
Candida tropicalis [6] = assay: Antifungal activity against Candida tropicalis PMC 0910 after 48 hrs by CLSI broth microdilution method; assay type: functional; details: PMC 0910, 48 h; method in brief: as §1
Candida tropicalis [7] = assay: Antifungal activity against Candida tropicalis DSM 11953 after 48 hrs by CLSI broth microdilution method; assay type: functional; details: DSM 11953, 48 h; method in brief: as §1
Candida parapsilosis [8] = assay: Antifungal activity against Candida parapsilosis DSM 11224 after 48 hrs by CLSI broth microdilution method; assay type: functional; details: Lodderomyces parapsilosis, DSM 11224, 48 h; method in brief: as §1
Candida parapsilosis [9] = assay: Antifungal activity against Candida parapsilosis ATCC 22019 after 48 hrs by CLSI broth microdilution method; assay type: functional; details: Lodderomyces parapsilosis, ATCC 22019, 48 h; method in brief: as §1
Nakaseomyces glabratus [10] = assay: Antifungal activity against Candida glabrata PMC 0805 after 48 hrs by CLSI broth microdilution method; assay type: functional; details: PMC 0805, 48 h; method in brief: as §1
Nakaseomyces glabratus [11] = assay: Antifungal activity against Candida glabrata PMC 0807 after 48 hrs by CLSI broth microdilution method; assay type: functional; details: PMC 0807, 48 h; method in brief: as §1
Cryptococcus neoformans [12] = assay: Antifungal activity against Cryptococcus neoformans PMC 2123 after 72 hrs by CLSI broth microdilution method; assay type: functional; details: PMC 2123, 72 h
Method in brief: (§2)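 Cryptococcus neoformans tested by CLSI broth microdilution in RPMI 1640, with serial two-fold dilutions from DMSO stocks at 100× the top concentration, final 0.125–64. Inoculum was 1.0–1.5 × 10^3 cells mL−1 at 35 °C, with growth read at 72 h. MIC is the lowest concentration with ≥50% growth inhibition versus control. Median of five replicates, plus geometric mean.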

Cryptococcus neoformans [13] = assay: Antifungal activity against Cryptococcus neoformans PMC 2136 after 72 hrs by CLSI broth microdilution method; assay type: functional; details: PMC 2136, 72 h; method in brief: as §2
Cryptococcus neoformans [14] = assay: Antifungal activity against Cryptococcus neoformans PMC 2115 after 72 hrs by CLSI broth microdilution method; assay type: functional; details: PMC 2115, 72 h; method in brief: as §2
Cryptococcus neoformans [15] = assay: Antifungal activity against Cryptococcus neoformans PMC 2103 after 72 hrs by CLSI broth microdilution method; assay type: functional; details: PMC 2103, 72 h; method in brief: as §2
Cryptococcus neoformans [16] = assay: Antifungal activity against Cryptococcus neoformans PMC 2107 after 72 hrs by CLSI broth microdilution method; assay type: functional; details: PMC 2107, 72 h; method in brief: as §2
Cryptococcus neoformans [17] = assay: Antifungal activity against Cryptococcus neoformans PMC 2102 after 72 hrs by CLSI broth microdilution method; assay type: functional; details: PMC 2102, 72 h; method in brief: as §2
Cryptococcus neoformans [18] = assay: Antifungal activity against Cryptococcus neoformans DSM 11959 after 72 hrs by CLSI broth microdilution method; assay type: functional; details: DSM 11959, 72 h; method in brief: as §2
Cryptococcus neoformans [19] = assay: Antifungal activity against Cryptococcus neoformans PMC 2111 after 72 hrs by CLSI broth microdilution method; assay type: functional; details: PMC 2111, 72 h; method in brief: as §2
[20] = system: Trichophyton mentagrophytes; assay: Antifungal activity against Trichophyton mentagrophytes DSM 4870 after 72 hrs by CLSI broth microdilution method; assay type: functional; details: DSM 4870, 72 h
Method in brief: (§3)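 Dermatophytes tested by CLSI broth microdilution for filamentous fungi (M38-A2). Serial two-fold dilutions of DMSO-dissolved compound in RPMI 1640, final 0.125–64. Inoculum was 0.4–5 × 10^4 CFU mL−1, incubated at 35 °C and read at 72 h. MIC80 is the lowest concentration giving ≥80% growth inhibition versus growth control. Median of five replicates, plus geometric mean.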

[21] = system: Trichophyton mentagrophytes; assay: Antifungal activity against Trichophyton mentagrophytes PMC 6515 after 72 hrs by CLSI broth microdilution method; assay type: functional; details: PMC 6515, 72 h; method in brief: as §3
[22] = system: Trichophyton mentagrophytes; assay: Antifungal activity against Trichophyton mentagrophytes PMC 6531 after 72 hrs by CLSI broth microdilution method; assay type: functional; details: PMC 6531, 72 h; method in brief: as §3
[23] = system: Trichophyton mentagrophytes; assay: Antifungal activity against Trichophyton mentagrophytes PMC 6509 after 72 hrs by CLSI broth microdilution method; assay type: functional; details: PMC 6509, 72 h; method in brief: as §3
[24] = system: Trichophyton mentagrophytes; assay: Antifungal activity against Trichophyton mentagrophytes PMC 6503 after 72 hrs by CLSI broth microdilution method; assay type: functional; details: PMC 6503, 72 h; method in brief: as §3
[25] = system: Trichophyton mentagrophytes; assay: Antifungal activity against Trichophyton mentagrophytes PMC 6552 after 72 hrs by CLSI broth microdilution method; assay type: functional; details: PMC 6552, 72 h; method in brief: as §3
Nannizzia gypsea [26] = assay: Antifungal activity against Microsporum gypseum PMC 7303 after 72 hrs by CLSI broth microdilution method; assay type: functional; details: PMC 7303, 72 h; method in brief: as §3
Nannizzia gypsea [27] = assay: Antifungal activity against Microsporum gypseum PMC 7331 after 72 hrs by CLSI broth microdilution method; assay type: functional; details: PMC 7331, 72 h; method in brief: as §3
Nannizzia gypsea [28] = assay: Antifungal activity against Microsporum gypseum DSM 3824 after 72 hrs by CLSI broth microdilution method; assay type: functional; details: DSM 3824, 72 h; method in brief: as §3
Candida albicans [29] = assay: Antifungal activity against Candida albicans PMC 1040R after 48 hrs by CLSI broth microdilution method; assay type: functional; method in brief: as §1
Candida albicans [30] = assay: Antifungal activity against Candida albicans PMC 1041R after 48 hrs by CLSI broth microdilution method; assay type: functional; method in brief: as §1
Nakaseomyces glabratus [31] = assay: Antifungal activity against Candida glabrata PMC 0850R after 48 hrs by CLSI broth microdilution method; assay type: functional; method in brief: as §1
Nakaseomyces glabratus [32] = assay: Antifungal activity against Candida glabrata PMC 0851R after 48 hrs by CLSI broth microdilution method; assay type: functional; method in brief: as §1
Nakaseomyces glabratus [33] = assay: Antifungal activity against Candida glabrata PMC 0852R after 48 hrs by CLSI broth microdilution method; assay type: functional; method in brief: as §1
Nakaseomyces glabratus [34] = assay: Antifungal activity against Candida glabrata PMC 0853R after 48 hrs by CLSI broth microdilution method; assay type: functional; method in brief: as §1
Candida albicans [35] = assay: Antifungal activity against Candida albicans PMC 1042R after 48 hrs by CLSI broth microdilution method; assay type: functional; method in brief: as §1
[36] = Cytotoxicity against human A549 cells after 48 hrs by MTT assay; assay type: cell-based
Method in brief: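 A549 cells (ATCC CCL-185) seeded at 2 × 10^4/well in phenol-red-free RPMI 1640 with 10% FBS, L-glutamine, penicillin and streptomycin, at 37 °C and 5% CO2. Exposed 48 h to DMSO-dissolved compounds (final 16–256; at least five concentrations, triplicate). MTT added for 3–4 h, crystals solubilized, OD read at 570 nm. CC50 taken versus the DMSO control. Mean ± SD of two independent experiments.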

Candida albicans [37] = assay: Antifungal activity against Candida albicans ATCC 24433 after 48 hrs by CLSI broth microdilution method; assay type: functional; details: ATCC 24433, 48 h; method in brief: as §1
Candida albicans [38] = assay: Antifungal activity against Candida albicans ATCC 3153 after 48 hrs by CLSI broth microdilution method; assay type: functional; details: ATCC 3153, 48 h; method in brief: as §1
Candida albicans [39] = assay: Antifungal activity against Candida albicans ATCC 10231 after 48 hrs by CLSI broth microdilution method; assay type: functional; details: ATCC 10231, 48 h; method in brief: as §1
Candida albicans [40] = assay: Antifungal activity against Candida albicans ATCC 76615 after 48 hrs by CLSI broth microdilution method; assay type: functional; details: ATCC 76615, 48 h; method in brief: as §1
Candida albicans [41] = assay: Antifungal activity against Candida albicans ATCC 10261 after 48 hrs by CLSI broth microdilution method; assay type: functional; details: ATCC 10261, 48 h; method in brief: as §1

O=C(Nc1ccc(N2CCN(c3ccc(Cl)cc3)CC2)cc1)OC(Cn1ccnc1)c1ccc(F)cc1 (stereo unspecified)
MIC50 (Candida albicans [1]): 0.25 µg/mL (≈ 0.481 µM)
MIC50 (Candida albicans [2]): 0.125 µg/mL (≈ 0.24 µM)
MIC50 (Candida albicans [3]): 0.25 µg/mL (≈ 0.481 µM)
MIC50 (Pichia kudriavzevii [4]): 1 µg/mL (≈ 1.92 µM)
MIC50 (Pichia kudriavzevii [5]): 0.125 µg/mL (≈ 0.24 µM)
MIC50 (Candida tropicalis [6]): 2 µg/mL (≈ 3.85 µM)
MIC50 (Candida tropicalis [7]): 0.5 µg/mL (≈ 0.962 µM)
MIC50 (Candida parapsilosis [8]): 0.125 µg/mL (≈ 0.24 µM)
MIC50 (Candida parapsilosis [9]): 0.25 µg/mL (≈ 0.481 µM)
MIC50 (Nakaseomyces glabratus [10]): 0.125 µg/mL (≈ 0.24 µM)
MIC50 (Nakaseomyces glabratus [11]): 1 µg/mL (≈ 1.92 µM)
MIC50 (Cryptococcus neoformans [12]): 0.5 µg/mL (≈ 0.962 µM)
MIC50 (Cryptococcus neoformans [13]): 0.125 µg/mL (≈ 0.24 µM)
MIC50 (Cryptococcus neoformans [14]): 0.25 µg/mL (≈ 0.481 µM)
MIC50 (Cryptococcus neoformans [15]): 0.25 µg/mL (≈ 0.481 µM)
MIC50 (Cryptococcus neoformans [16]): 0.25 µg/mL (≈ 0.481 µM)
MIC50 (Cryptococcus neoformans [17]): 0.25 µg/mL (≈ 0.481 µM)
MIC50 (Cryptococcus neoformans [18]): 0.25 µg/mL (≈ 0.481 µM)
MIC50 (Cryptococcus neoformans [19]): 0.5 µg/mL (≈ 0.962 µM)
MIC80 [20]: 8 µg/mL (≈ 15.4 µM)
MIC80 [21]: 8 µg/mL (≈ 15.4 µM)
MIC80 [22]: 8 µg/mL (≈ 15.4 µM)
MIC80 [23]: 8 µg/mL (≈ 15.4 µM)
MIC80 [24]: 8 µg/mL (≈ 15.4 µM)
MIC80 [25]: 8 µg/mL (≈ 15.4 µM)
MIC80 (Nannizzia gypsea [26]): 4 µg/mL (≈ 7.69 µM)
MIC80 (Nannizzia gypsea [27]): 8 µg/mL (≈ 15.4 µM)
MIC80 (Nannizzia gypsea [28]): 4 µg/mL (≈ 7.69 µM)
MIC50 (Candida albicans [29]): 64 µg/mL (≈ 123 µM)
MIC50 (Candida albicans [30]): 1 µg/mL (≈ 1.92 µM)
MIC50 (Nakaseomyces glabratus [31]): 1 µg/mL (≈ 1.92 µM)
MIC50 (Nakaseomyces glabratus [32]): 64 µg/mL (≈ 123 µM)
MIC50 (Nakaseomyces glabratus [33]): 4 µg/mL (≈ 7.69 µM)
MIC50 (Nakaseomyces glabratus [34]): 4 µg/mL (≈ 7.69 µM)
MIC50 (Candida albicans [35]): 2 µg/mL (≈ 3.85 µM)
CC50 at 48 h [36]: 172 µg/mL (≈ 330 µM)
MIC50 (Candida albicans [37]): 4 µg/mL (≈ 7.69 µM)
MIC50 (Candida albicans [38]): 8 µg/mL (≈ 15.4 µM)
MIC50 (Candida albicans [39]): 4 µg/mL (≈ 7.69 µM)
MIC50 (Candida albicans [40]): 8 µg/mL (≈ 15.4 µM)
MIC50 (Candida albicans [41]): 1 µg/mL (≈ 1.92 µM)
